9 compounds from publication PMC3114175 (Bioorganic & medicinal chemistry, 2011) can be followed below.

In test [1] the target is T1, TLR7 (Homo sapiens, UniProt Q9NYK1).
T1 sequence (Q9NYK1 27-1049): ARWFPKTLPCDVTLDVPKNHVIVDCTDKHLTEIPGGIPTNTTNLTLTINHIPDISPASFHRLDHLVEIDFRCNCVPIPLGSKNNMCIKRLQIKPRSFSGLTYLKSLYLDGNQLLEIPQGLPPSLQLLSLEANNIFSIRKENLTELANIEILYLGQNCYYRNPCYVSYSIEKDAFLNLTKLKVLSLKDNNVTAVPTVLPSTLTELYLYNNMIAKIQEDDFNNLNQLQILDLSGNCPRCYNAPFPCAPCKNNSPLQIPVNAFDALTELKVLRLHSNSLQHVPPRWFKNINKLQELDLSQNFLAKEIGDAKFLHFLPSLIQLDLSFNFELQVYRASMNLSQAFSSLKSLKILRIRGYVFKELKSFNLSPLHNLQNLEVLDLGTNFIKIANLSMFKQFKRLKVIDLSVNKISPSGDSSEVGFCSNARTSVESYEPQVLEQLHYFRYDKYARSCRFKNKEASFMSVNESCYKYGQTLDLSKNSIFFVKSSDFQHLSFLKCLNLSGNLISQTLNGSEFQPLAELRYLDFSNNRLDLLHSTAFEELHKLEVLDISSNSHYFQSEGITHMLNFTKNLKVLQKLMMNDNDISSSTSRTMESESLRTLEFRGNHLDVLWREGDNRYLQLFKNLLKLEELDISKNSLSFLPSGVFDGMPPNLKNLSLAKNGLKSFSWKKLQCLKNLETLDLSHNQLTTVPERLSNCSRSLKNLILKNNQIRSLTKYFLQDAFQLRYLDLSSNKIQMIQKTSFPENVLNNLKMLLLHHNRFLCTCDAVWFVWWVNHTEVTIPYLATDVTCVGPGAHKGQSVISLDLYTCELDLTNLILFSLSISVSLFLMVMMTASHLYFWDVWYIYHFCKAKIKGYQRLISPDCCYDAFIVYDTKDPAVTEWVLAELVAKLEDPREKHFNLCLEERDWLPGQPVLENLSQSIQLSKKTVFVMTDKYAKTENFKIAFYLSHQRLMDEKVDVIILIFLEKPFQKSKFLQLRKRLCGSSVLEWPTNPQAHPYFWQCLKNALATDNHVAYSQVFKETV
Kind of test: TLR7 antagonism reporter gene assay. In kind it is cell-based. In short, it runs like this:
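HEK-Blue-7 cells (HEK293 stably expressing TLR7 plus NF-κB/AP-1-driven secreted alkaline phosphatase reporter) were kept in selection medium with zeocin and normocin and grown to confluency. They were stimulated with gardiquimod at 1 μg/mL, or 250 ng/mL for Schild analysis, with serially diluted test compound (top 250 μM) added concurrently. After overnight incubation, supernatant sAP was read with chromogen at 620 nm. Replicates were duplicate or quadruplicate.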

Test [2] deals with T2, TLR8 (Homo sapiens, UniProt Q9NR97).
T2 sequence (Q9NR97 27-1041): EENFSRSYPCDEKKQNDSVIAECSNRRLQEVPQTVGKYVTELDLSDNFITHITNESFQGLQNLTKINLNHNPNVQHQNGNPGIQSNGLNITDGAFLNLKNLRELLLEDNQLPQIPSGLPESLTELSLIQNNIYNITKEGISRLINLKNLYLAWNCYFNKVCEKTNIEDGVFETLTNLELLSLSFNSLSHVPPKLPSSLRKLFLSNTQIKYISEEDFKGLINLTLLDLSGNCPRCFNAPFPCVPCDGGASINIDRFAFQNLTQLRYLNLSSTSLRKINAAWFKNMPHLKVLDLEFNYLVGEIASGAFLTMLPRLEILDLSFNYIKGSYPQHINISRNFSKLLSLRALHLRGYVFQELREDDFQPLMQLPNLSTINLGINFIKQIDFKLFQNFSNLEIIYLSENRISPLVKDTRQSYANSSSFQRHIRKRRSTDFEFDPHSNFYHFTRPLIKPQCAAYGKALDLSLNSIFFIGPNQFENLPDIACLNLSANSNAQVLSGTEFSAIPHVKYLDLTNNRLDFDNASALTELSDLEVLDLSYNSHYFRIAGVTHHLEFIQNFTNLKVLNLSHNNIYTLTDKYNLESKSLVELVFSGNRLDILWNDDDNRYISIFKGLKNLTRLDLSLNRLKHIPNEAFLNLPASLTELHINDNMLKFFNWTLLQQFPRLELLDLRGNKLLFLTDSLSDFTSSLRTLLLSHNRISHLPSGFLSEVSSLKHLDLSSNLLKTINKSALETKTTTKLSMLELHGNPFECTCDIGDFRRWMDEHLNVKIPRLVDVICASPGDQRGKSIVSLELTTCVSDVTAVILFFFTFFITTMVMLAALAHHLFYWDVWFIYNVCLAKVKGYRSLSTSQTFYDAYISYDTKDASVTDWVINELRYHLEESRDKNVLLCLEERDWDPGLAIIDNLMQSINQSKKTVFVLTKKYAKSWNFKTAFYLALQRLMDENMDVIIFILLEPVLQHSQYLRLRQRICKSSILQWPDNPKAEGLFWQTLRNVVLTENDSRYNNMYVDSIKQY
Kind of test: TLR8 antagonism reporter gene assay. In kind it is cell-based.

Regarding `CC(C)(O)Cn1c(C2CCCCC2)nc2c3ccccc3ncc21` [Compound 4c], the IC50 in test [1] was more than 250 µM.
`COc1ccc(Cn2c(-c3ccccc3)nc3c4ccccc4[n+](Cc4ccc(OC)cc4)cc32)cc1` [Compound 12, 3,5-bis(4-methoxybenzyl)-2-phenyl-3H-imidazo[4,5-c]quinolin-5-ium]: in test [1] (agonist gardiquimod 1 μg/mL and 250 ng/mL), the “Mode of inhibition by Schild analyses” value is “competitive”.
In test [1], `CCNCc1nc2c3ccccc3nc(NC(=O)c3ccccc3)c2n1CC(C)(C)O` [Compound 11, N-(2-((ethylamino)methyl)-3-(2-hydroxy-2-methylpropyl)-3H-imidazo[4,5-c]quinolin-4-yl)benzamide] yielded a 50% inhibitory concentration (IC50) of more than 250 µM.
As for `CCCCCCCCCc1nc2c3ccccc3ncc2n1C` [Compound 8d], in test [1], the “TLR7-inhibitory activity” value was “low micromolar TLR7-inhibitory activity”.
As to `CC(C)(O)Cn1c(-c2ccccc2)nc2c3ccccc3ncc21` [Compound 4b, 2-methyl-1-(2-phenyl-3H-imidazo[4,5-c]quinolin-3-yl)propan-2-ol], in test [1], the IC50 was more than 250 µM.
As to `C#CCn1c(CCCCCCCCC)nc2c3ccccc3ncc21` [Compound 7d], in test [1], the “TLR7-inhibitory activity” value is given as “low micromolar TLR7-inhibitory activity”.
`CCNCc1nc2c3ccccc3[n+]([O-])cc2n1CC(C)(C)O` [Compound 10, 2-((ethylamino)methyl)-3-(2-hydroxy-2-methylpropyl)-3H-imidazo[4,5-c]quinoline 5-oxide] gave an IC50 in test [1] of more than 250 µM.
For `CCNCc1nc2c3ccccc3ncc2n1CCCO` [Compound 6a, 3-(2-((ethylamino)methyl)-3H-imidazo[4,5-c]quinolin-3-yl)propan-1-ol], the IC50 in test [1] and in test [2] was more than 250 µM throughout.
As to `COc1ccc(Cn2c(-c3ccccc3)nc3c4ccccc4ncc32)cc1` [Compound 5b, 3-(4-methoxybenzyl)-2-phenyl-3H-imidazo[4,5-c]quinoline], the IC50 in test [1] and in test [2] was more than 250 µM each time.
